The nature of series [1]: Partition coefficient (logP). It is filed as physicochemical. Conditions: octanol/water. The procedure, abridged:
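1-Octanol (1 mL) and isotonic Tris buffer pH 7.0 (1 mL) vortexed with 1–5 μL of the 67Cu-labeled aqueous complex, then centrifuged at >1200g for 5 min. Both phases were gamma counted in a window on the 185 keV peak. P = counts per g octanol / counts per g water. The octanol phase was re-extracted; the value is from the second and third extractions, mean of six measurements.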

The species named for series [2] is Rattus norvegicus. The series can be described thus: Myocardial levels of tracer copper in rats 1 min after injection into the femoral vein. It is filed as functional, organism-based. The note with it: Myocardium. The procedure, abridged: (§1)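 Copper-67 bis(thiosemicarbazone) complex, 0.2 mL (1–3 μCi) in 5–10% ethanol, injected with a 27-gauge needle into the exposed femoral vein of ether-anesthetized Sprague-Dawley rats (generally 175–225 g). Dose was set by weighing the syringe. Rats were killed by decapitation; organs were excised, blotted and weighed, and counted for 67Cu by gamma counting against a diluted standard dose. Values are percent injected dose per organ, with blood volume taken as 7% of body mass. Generally four rats per time point; mean ± SD.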

For series [3], the species on record is Rattus norvegicus. The series can be described thus: Myocardial levels of tracer copper in rats 2 hr after injection into the femoral vein. It is filed as functional, organism-based. Conditions: Myocardium. The procedure, abridged: as §1
The species entered for series [4] is Rattus norvegicus. The series can be described thus: Kidney levels of tracer copper in rats 2 hr after injection into the femoral vein. It is filed as functional, organism-based. The procedure, abridged:
as §1

The species named for series [5] is Rattus norvegicus. The series is described as follows: Liver levels of tracer copper in rats 1 min after injection into the femoral vein. The class given is functional, organism-based. The procedure, abridged: as §1
The species named for series [6] is Rattus norvegicus. The series can be described thus: Pulmonary levels of tracer copper in rats 1 min after injection into the femoral vein. It is filed as functional, organism-based. The procedure, abridged:
as §1

For series [7], the species on record is Rattus norvegicus. The series can be described thus: Pulmonary levels of tracer copper in rats 2 hr after injection into the femoral vein. It is filed as functional, organism-based. An outline of the steps: as §1
The species named for series [8] is Rattus norvegicus. The series is described as follows: Pulmonary levels of tracer copper in rats 5 min after injection into the femoral vein. It is filed as functional, organism-based. An outline of the steps:
as §1

The species entered for series [9] is Rattus norvegicus. The series is described as follows: Liver levels of tracer copper in rats 5 min after injection into the femoral vein. It is filed as functional, organism-based. The procedure, abridged:
as §1

The species named for series [10] is Rattus norvegicus. The series can be described thus: Liver levels of tracer copper in rats 2 hr after injection into the femoral vein. It is filed as functional, organism-based. An outline of the steps:
as §1

The species entered for series [11] is Rattus norvegicus. The series can be described thus: (§2) Blood levels of tracer copper in rats 5 min after injection into the femoral vein. The class given is functional, organism-based. The procedure, abridged: as §1
For series [12], the species on record is Rattus norvegicus. The series is described as follows: Blood levels of tracer copper in rats 1 min after injection into the femoral vein. The class given is functional, organism-based. An outline of the steps:
as §1

For series [13], the species on record is Rattus norvegicus. The series is described as follows: Blood levels of tracer copper in rats 2 hr after injection into the femoral vein. It is filed as functional, organism-based. An outline of the steps: as §1
Series [14] is filed under the species Rattus norvegicus. The description is as §2. It is filed as functional, organism-based. The procedure, abridged:
as §1
The source holds these as a separate data set.

Series [15] is filed under the species Rattus norvegicus. The series is described as follows: Brain levels of tracer copper in rats 1 min after injection into the femoral vein. The class given is functional, organism-based. The procedure, abridged: as §1
The species entered for series [16] is Rattus norvegicus. The series is described as follows: Brain levels of tracer copper in rats 2 hr after injection into the femoral vein. It is filed as functional, organism-based. The procedure, abridged:
as §1

The species entered for series [17] is Rattus norvegicus. The series can be described thus: Brain levels of tracer copper in rats 5 min after injection into the femoral vein. It is filed as functional, organism-based. An outline of the steps:
as §1

The species named for series [18] is Rattus norvegicus. The series can be described thus: Kidney levels of tracer copper in rats 1 min after injection into the femoral vein. The class given is functional, organism-based. An outline of the steps:
as §1

For series [19], the species on record is Rattus norvegicus. The series can be described thus: Myocardial levels of tracer copper in rats 5 min after injection into the femoral vein. It is filed as functional, organism-based. The note with it: Myocardium. The procedure, abridged:
as §1

The species named for series [20] is Rattus norvegicus. The series is described as follows: Kidney levels of tracer copper in rats 5 min after injection into the femoral vein. It is filed as functional, organism-based. The procedure, abridged:
as §1

In general, logP refers to a log measure of how a compound divides between an organic and an aqueous phase. High values mean a more lipophilic compound, low ones a more hydrophilic compound. In series [1], “Propyl glyoxal bis(thiosemicarbazone)(67Cu-n-PrTS) [listing 1 of 2 here]” returned a logP of 1.78.
Turning to “Propyl glyoxal bis(thiosemicarbazone)(67Cu-n-PrTS) [listing 2 of 2 here]”, the Injected dose in series [2] turned out to be 3.9%; in series [3], 3.5%; in [4], 3.6%; in series [5], 11.5%; in series [6] it was 13.1%; in series [7], 5.2%. Further, the Injected dose in series [8] was determined as 9.6%; in series [9], 13.7%; in series [10], 17.3%; in series [11] it was 8.9%; in series [12] it was 15.2%; in series [13] it was 8.5%. Moreover, the Injected dose in [14] is 8.9%; in series [15] it was 1.45%; in series [16] it was 1.79%; in series [17], 1.27%; in [18], 2.8%; in [19], 3%. Besides, the Injected dose in series [20] amounted to 2.8%.

The values above are taken from ChEMBL document CHEMBL1125103, “Structure-activity relationships for metal-labeled blood flow tracers: comparison of keto aldehyde bis(thiosemicarbazonato)copper(II) derivatives” (J Med Chem, 1990).
